Bioassay records (PubChem BioAssay)
Rows were chosen to be rich in hits. Some 2.9% of all compounds tested hit in one or more screens of this group.
CHO-K1 Ca PAM – M1 PAM counterscreen hit in parental CHO-K1 cells; activation, % at 3 µM; ATP EC20, Fluo-8 calcium fluorescence; 0% at ATP EC20, 100% at ATP max; AID 602247; 360,000 compounds, 0.02% hits;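 active means activation above the run cutoff, the mean activation of all test compounds plus 3 SD, cut at about 40% in these data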;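 further: peak over basal fluorescence ratio in a 140 s read after ATP addition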
CHO parental Ca – signal in parental CHO cells, OX1R antagonist counter-screen; parental CHO-K1, ATP-induced calcium, Fluo-8 fluorescence; inhibition, % at 5.6 µM; 330,000 compounds, 0.63% hits;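 active means inhibition above that plate's mean sample inhibition plus 3 SD, cut at about 26% in these data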;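 further: 0% = ATP-challenged DMSO wells and 100% = DMSO wells without ATP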
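test system = CHO parental line | reagent = ATP stimulus | measured by = intracellular calcium via Fluo-8 no-wash fluorescent dye | control set = ATP and no-ATP DMSO wells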
OX1R antag-1 – blocks the human orexin 1 receptor; O43613; CHO/OX1R cells, Fluo-8 calcium fluorescence, orexin A; inhibition, % at 5 µM; 330,000 compounds, 0.43% hits; AID 434989;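 active means inhibition above its plate's threshold, mean inhibition of all tested compounds on the plate plus 3 SD, cut at about 37% in these data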;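 further: 0% = orexin A challenge wells and 100% = SB-334867-A antagonist wells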
Target sequence (O43613 whole entry, looked up): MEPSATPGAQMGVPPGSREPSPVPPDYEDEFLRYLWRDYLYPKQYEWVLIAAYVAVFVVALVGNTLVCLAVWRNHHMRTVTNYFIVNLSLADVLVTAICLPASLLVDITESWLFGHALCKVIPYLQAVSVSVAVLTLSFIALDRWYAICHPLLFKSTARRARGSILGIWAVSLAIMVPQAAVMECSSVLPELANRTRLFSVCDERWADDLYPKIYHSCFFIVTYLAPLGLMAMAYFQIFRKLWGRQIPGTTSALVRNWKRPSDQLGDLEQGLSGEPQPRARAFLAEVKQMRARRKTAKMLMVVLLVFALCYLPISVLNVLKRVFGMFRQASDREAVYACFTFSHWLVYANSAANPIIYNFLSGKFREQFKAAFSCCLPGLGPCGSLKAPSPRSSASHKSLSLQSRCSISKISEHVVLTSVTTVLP
CHO-K1 Ca antag – counter-screen for M1 antagonists: effect in parental CHO-K1 cells; ATP-induced calcium, Fluo-8 fluorescence; 360,000 compounds, 0.6% hits; inhibition, % at 3 µM;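 active means inhibition above a per-plate cutoff, the plate's mean sample inhibition plus 3 SD, cut at about 24% in these data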;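 further: 0% = DMSO plus EC80 ATP and 100% = DMSO alone without ATP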
CHO-K1 Ca ag – M1 agonist counterscreen hit in parental CHO-K1 cells; Fluo-8 calcium fluorescence; scaled to maximal ATP response, vehicle zero; activation, % at 3 µM; 360,000 compounds, 0.48% hits; AID 602248; in the data active means activation above about 15%;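 further: untransfected CHO-K1 host cells lacking M1 receptor as counterscreen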
OX1R antag-2 – OX1R (human) antagonism. inhibition, % at 6.6 µM. 330,000 compounds, 1.8% hits. AID 485270. OX1R-expressing cells, FRET antagonist read-out. O43613; in the data active means inhibition mostly above about 38%, no sharp cut-off; inactive means mostly below about 40%;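 further: 0% = agonist challenge alone and 100% = reference antagonist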
An asterisk follows results filed as active; / = not tested or not shown.

SMILES	CHO-K1 Ca PAM	CHO parental Ca	OX1R antag-1	CHO-K1 Ca antag	CHO-K1 Ca ag	OX1R antag-2
O=C(c1cc(COc2ccc3ncccc3c2)on1)N1CCC(O)CC1	1.4	19.3	-2.3	1.2	4.9	14.9
COc1cccc(C(=O)OCC(=O)NCCCc2ccccc2)c1	-4.3	-3.6	-33.3	-10.9	-0.6	-1.9
N#C/C=C/N1CCC(Cc2ccccc2)CC1	9.6	-2.6	-9.6	2.3	0.9	17.5
CC(C)NC(=O)c1ccc2c(c1)N(Cc1ccccc1)C(=O)C(C)(C)O2	-2.4	/	/	24.4*	0.4	/
CCN1/C(=C/C=C/C=C/c2sc3ccccc3[n+]2CC)Sc2ccccc21	/	61.1*	51.8*	/	/	38.0
CCc1nnc(NS(=O)(=O)c2ccc(NC(=S)NC(=O)/C=C/c3ccc(C(C)C)cc3)cc2)s1	-1.6	44.1*	36.5	-15.7	0.3	19.5
COCCNC(=O)c1ccccc1NC(=O)COc1ccccc1	15.1	-11.8	-15.4	-9.2	1.4	13.6
CCOc1ccc(/C(O)=C2\C(=O)C(=O)N(c3ccccn3)C2c2ccccc2F)c(C)c1 (stereo not drawn)	12.8	/	/	-10.2	0.5	/
COc1ccc(OC)c(/C=N\NC(=O)c2cc3c(ccc4ccccc43)o2)c1	-10.7	-11.5	16.7	-0.3	1.1	73.4*
COc1ccc(Nc2nc(N3CCCC3)c3ccccc3n2)cc1	22.6	-1.7	1.0	-7.4	4.4	29.6
O=C(OC1Cn2c(=O)ccc(=O)n2C1)c1ccc([N+](=O)[O-])cc1	16.6	-5.0	-10.2	-3.3	0.0	45.4*
COc1ccc(C(=O)NC(=S)NNC(=O)c2ccccc2C)cc1	-30.8	11.2	12.8	23.9*	85.0*	-1.9
O=C1/C(=N\S(=O)(=O)c2cccs2)C([n+]2cccc(Cc3ccccc3)c2)=C([O-])c2ccccc21	17.0	50.7*	33.1	-18.8	0.1	48.2*
O=C(Nc1nc(-c2ccccc2)cs1)c1ccc(N2CCOCC2)c([N+](=O)[O-])c1	-1.9	41.0*	38.0	25.4*	12.3	80.3*
Cc1ccc([C@H]2C(C(=O)O)=CC[C@@H](c3ccc(C)cc3)N2S(=O)(=O)c2ccccc2C)cc1	6.4	-18.8	0.2	-11.9	0.1	45.4*
Cc1ccc(C)c(NC(=S)N2CCC(NC(=O)c3ccccc3)CC2)c1	10.2	-23.7	-13.8	-2.8	0.1	6.0
COc1ccc(-c2oc3ncnc(NCCCN(C)C)c3c2-c2ccc(OC)cc2)cc1	-3.8	-10.3	-28.9	-13.5	2.0	1.8
COc1ccccc1Nc1ncccc1[N+](=O)[O-]	-6.2	-2.9	4.6	6.6	-1.1	19.1
CCOC(=O)/C(=C\c1ccc(N2CCC(c3ccccc3)=N2)cc1)C(C)=O	14.8	/	/	-13.8	5.5	/
Cc1cc(C(=O)NC2CCCc3c2cnn3-c2ccc(C)c(C)c2)n(C)n1 (stereo not drawn)	-26.2	45.4*	12.3	25.3*	13.5	43.3
CC(=O)CC(=O)Nc1ccn(-c2ccccc2)n1	-9.4	-17.1	-23.3	27.2*	-0.3	15.0
O=C(C[n+]1ccc(C(=O)c2ccccc2)cc1)Nc1ccccc1OC(F)F	13.8	-5.3	-8.0	-9.3	0.4	46.0*
CC(C)C(=O)NC(=S)Nc1ccc(S(=O)(=O)Nc2nccs2)cc1	7.0	-2.2	2.6	5.0	16.3*	18.6
CN(c1ccccc1)S(=O)(=O)c1ccc(C(=O)NNC(=O)c2ccccc2)cc1	9.1	-14.5	-9.6	-1.6	-0.3	-3.7
COc1ccc(NC(=O)c2c(C(F)(F)F)nn(C)c2SCc2ccccc2Cl)cc1	8.5	45.6*	-19.7	-6.9	2.0	5.6
SMILES	CHO-K1 Ca PAM	CHO parental Ca	OX1R antag-1	CHO-K1 Ca antag	CHO-K1 Ca ag	OX1R antag-2
Cc1c(Cl)cccc1NC(=O)CSc1nc(=O)n(CCCN2CCOCC2)c2c1CCCC2	-5.8	/	/	-12.2	0.7	/
c1ccc(NCn2cncn2)nc1	-2.0	-6.1	4.5	27.9*	-0.2	20.4
C[C@]12CCC(=O)C[C@@H]1CC[C@@H]1[C@@H]2CC[C@]2(C)[C@@H](C(=O)COC(=O)CCC(=O)O)CC[C@@H]12	13.1	-4.1	-21.3	-17.5	1.8	6.9
O=C(Nc1nc(-c2ccccc2)cs1)c1ccc2c(=O)n3c(nc2c1)CCCCC3	7.8	15.3	21.4	5.0	8.5	51.1*
OC[C@H]1O[C@@H](O[C@@H]2[C@@H](CO)O[C@@](O)(CO)[C@H]2O)[C@H](O)[C@@H](O)[C@H]1O	-13.6	-1.9	3.2	26.9*	0.2	6.0
CN(C(=O)CSCC(=O)Nc1ccc(Cl)cc1)C1CCCCC1	14.5	-13.6	-24.7	-16.9	0.1	5.5
CCOC(=O)C1CCN(C(=O)COc2ccc(Cl)cc2Cl)CC1	-7.9	-7.2	-13.9	24.2*	0.7	30.7
O=C(CSc1nnc(SCc2ccc(Cl)cc2)s1)N/N=C/c1ccccc1C(=O)O	16.7	4.2	-15.4	-11.7	0.0	-2.1
COCCNS(=O)(=O)c1ccc2c(c1)C(=O)c1cc(S(=O)(=O)NCCOC)ccc1-2	-5.7	1.5	-3.4	20.3	-0.1	66.3*
CN(C)S(=O)(=O)c1cccc(NC(=O)CSc2cccc3cccnc23)c1	11.7	28.1	17.9	-5.4	4.1	16.7
C[n+]1ccccc1COc1ccc(C(C)(C)C)cc1	3.0	-2.2	-2.8	-6.0	0.1	-4.4
COCCNC(=O)C(c1ccc(F)cc1)N(Cc1cccs1)C(=O)CCC(=O)Nc1ccccn1 (stereo not drawn)	-9.2	-17.9	16.7	-1.0	1.1	76.3*
O=C1/C(=C/c2ccccc2)Nc2ccccc21	13.1	35.7*	50.3*	-26.7	-0.1	10.3
COc1cc(/C=C2\C(=N)N3N=C(S(C)(=O)=O)SC3=NC2=O)ccc1OC(=O)c1ccco1	-13.2	-4.2	-14.8	-8.0	-0.1	17.5
COCCN(Cc1ccc(OC)cc1)c1c(C)nc2ccc(C(=O)NCCc3c[nH]c4ccccc34)cn12	10.4	/	/	-4.7	2.5	/
CN(C)C(/C=C/Nc1ccc([N+](=O)[O-])cc1)=C(C#N)C#N	4.4	-6.3	-4.4	16.4	6.4	58.2*
O=C1NC(c2ccc(F)cc2)Oc2ccccc21 (stereo not drawn)	-5.1	-12.7	-7.0	-7.2	1.2	2.6
O=S(=O)(c1ccccc1F)N1CCC(Oc2ccc(-n3cnnn3)cc2)CC1	-3.4	18.2	4.1	-0.8	22.0*	26.3
Cc1cccc(NC(=O)C(=O)NNC(=O)c2ccc(C(C)(C)C)cc2)c1	3.9	93.8*	95.1*	-12.8	2.6	20.9
O=C1C2C3C=CC(C4CC34)C2C(=O)N1Cc1ccccc1 (stereo not drawn)	19.5	-6.5	-23.9	-6.7	0.2	8.0
CCN1/C(=C/C=C/C=C/C=C/c2sc3ccccc3[n+]2CC)Sc2ccccc21	10.7	1.2	-0.3	-7.7	-0.3	0.2
Cc1cc(SCC(=O)OCC(=O)N(C)C2CCS(=O)(=O)C2)c(C)cc1Br (stereo not drawn)	-20.5	14.5	-9.0	1.8	15.8*	17.8
